According to ChEMBL document CHEMBL1149129, “Design and synthesis of 3'- and 5'-O-(3-benzenesulfonylfuroxan-4-yl)-2'-deoxyuridines: biological evaluation as hybrid nitric oxide donor-nucleoside anticancer agents” (2004):

Legend:
143B [1] = experiment: In vitro cell cytotoxicity was determined against 143B cell line; format: functional; settings: Homo sapiens
Procedure, shortened: (§1)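 Human 143B or 143B-LTK cells were grown in complete MEME with 10% FBS and seeded at 8×10^2 cells/well. After 24 h at 37 °C in 5% CO2, compound in medium was added and cells were incubated 3 days. Viability was read by MTT (4 h), with formazan dissolved in DMSO and A540 corrected for blanks. CC50 is the concentration cutting A540 to 50% of control (mean, n = 6).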

143B [2] = experiment: In vitro cell cytotoxicity was determined against 143B-LTK cell line; format: functional; settings: Homo sapiens; procedure, shortened: as §1
[3] = In vitro percent nitric oxide released from the test compound was determined as the percent of nitrite (NO2-) produced in phosphate buffered saline at 16 hr; format: functional
Procedure, shortened: (§2)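 Compound (2 mM solution) in 0.1 M phosphate buffer, pH 7.4, without L-cysteine was incubated at 37 °C for 1 or 16 h in the absence of air. It was then exposed to air for 10 min at 25 °C and mixed with an equal volume of Griess reagent (sulfanilamide/N-naphthylethylenediamine). A540 was read after 10 min. Percent NO, as nitrite, came from a 0–100 µM sodium nitrite standard curve (±SEM, n = 3).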

[4] = In vitro percent nitric oxide released from the test compound was determined as the percent of nitrite (NO2-) produced in phosphate buffered saline at 1 hr; format: functional; procedure, shortened: as §2
[5] = In vitro percent nitric oxide released from the test compound was determined as the percent of nitrite (NO2-) produced in the present of L-cysteine in Phosphate buffer saline at 1 hr; format: functional
Procedure, shortened: (§3)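 Equal volumes of 0.2 mM compound and freshly prepared 3.6 mM L-cysteine, each in 0.1 M phosphate buffer, pH 7.4, were mixed and incubated at 37 °C for 1 or 16 h in the absence of air. After 10 min air exposure at 25 °C, an equal volume of Griess reagent was added and A540 read after 10 min. Nitrite was quantified against a 0–100 µM NaNO2 curve (±SEM, n = 3).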

EMT6 = experiment: In vitro cell cytotoxicity was determined against EMT-6 cell line; format: functional; settings: Mus musculus
Procedure, shortened: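 Murine EMT-6 cells in complete Waymouth medium with 12.5% FBS were plated at 8×10^2 cells/well and preincubated 24 h (37 °C, 5% CO2). Compound in medium was then given for 3 days. MTT reduction was measured over 4 h, with DMSO solubilization and blank-corrected absorbance at 540 nm. CC50 is the concentration reducing A540 to 50% of control (mean, n = 6).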

[6] = In vitro percent nitric oxide released from the test compound was determined as the percent of nitrite (NO2-) produced in the present of L-cysteine in Phosphate buffer saline at 16 hr; format: functional; procedure, shortened: as §3
KBALB cell line = experiment: In vitro cell cytotoxicity was determined against KBALB cell line; format: functional; settings: Mus musculus
Procedure, shortened: (§4)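 Murine KBALB or KBALB-STK cells, or Hs578Bst human fibroblasts, were grown in complete DMEM with 10% FBS and seeded at 8×10^2 cells/well. After 24 h at 37 °C in 5% CO2, compound in medium was added for 3 days. MTT was added for 4 h, formazan dissolved in DMSO, and blank-corrected A540 read. CC50 is 50% of control A540 (mean, n = 6).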

Hs578Bst (Homo sapiens) = experiment: In vitro cell cytotoxicity was determined against Hs 578.Bst cell line
KBALB-STK = experiment: In vitro cell cytotoxicity was determined against KBALB-STK cell line; format: functional; settings: Mus musculus; procedure, shortened: as §4

Row | Structure (SMILES) | CC50 (143B [1]) [µM] | CC50 (143B [2]) [µM] | NO release [3] [%] | NO release [4] [%] | NO release [5] [%] | CC50 (EMT6) [nM] | NO release [6] [%] | CC50 (KBALB cell line) [nM] | CC50 (Hs578Bst (Homo sapiens)) [nM] | CC50 (KBALB-STK) [nM]
1 | O=S(=O)(c1ccccc1)c1no[n+]([O-])c1S(=O)(=O)c1ccccc1 | 0.04 | 0.028 | 0.4 | 0.2 | 22.7 | 100 | 38.8 | 520 | 100 | 600
2 | O=c1[nH]c(=O)n([C@H]2C[C@H](O)[C@@H](COc3no[n+]([O-])c3S(=O)(=O)c3ccccc3)O2)cc1I | 0.54 | 0.71 | 9.9 | 9.8 | 28.3 | 1000 | 71.9 | 920 | 800 | 920
3 | Cc1cn([C@H]2C[C@H](O)[C@@H](CO)O2)c(=O)[nH]c1=O [DOXRIBTIMINE] | 600 | 700 | – | – | – | – | – | 970000 | – | 650000
4 | O=c1ccn([C@H]2C[C@H](Oc3no[n+]([O-])c3S(=O)(=O)c3ccccc3)[C@@H](CO)O2)c(=O)[nH]1 | 0.96 | 2.9 | 0.2 | 0.9 | 45.6 | 80 | 85.8 | 790 | 4800 | 1700
5 | O=c1[nH]c(=O)n([C@H]2C[C@H](Oc3no[n+]([O-])c3S(=O)(=O)c3ccccc3)[C@@H](CO)O2)cc1I | 0.56 | 1.3 | 0.4 | 1.2 | 39.8 | 80 | 74.8 | 380 | 800 | 400
6 | COc1no[n+]([O-])c1S(=O)(=O)c1ccccc1 | 0.07 | 0.32 | 1 | 1.1 | 12.3 | 560 | 44.8 | 480 | 680 | 440
7 | Cc1cn([C@H]2C[C@H](Oc3no[n+]([O-])c3S(=O)(=O)c3ccccc3)[C@@H](CO)O2)c(=O)[nH]c1=O | 0.72 | 0.88 | 0.4 | 1.4 | 39.5 | 2400 | 77.3 | 560 | 2000 | 1000
8 | O=c1[nH]c(=O)n([C@H]2C[C@H](O)[C@@H](CO)O2)cc1F [FLOXURIDINE] | – | – | – | – | – | – | – | 95000 | – | 100000
9 | O=[N+]([O-])O[C@H]1CO[C@H]2[C@@H]1OC[C@H]2O[N+](=O)[O-] [ISOSORBIDE DINITRATE] | 7000 | 7400 | 24 | 3.5 | 1.9 | 380000 | 2.6 | 97000 | – | 10000
10 | O=c1[nH]c(=O)n([C@H]2C[C@H](O)[C@@H](CO)O2)cc1I [IDOXURIDINE] | 90 | 100 | – | – | – | 0.009 | – | 0.06 | – | 0.088
11 | O=c1[nH]c(=O)n([C@H]2C[C@H](O)[C@@H](COc3no[n+]([O-])c3S(=O)(=O)c3ccccc3)O2)cc1F | 3.2 | 2 | 0.7 | 0.8 | 41.6 | 60 | 68.7 | 48 | 76 | 60
12 | O=c1[nH]c(=O)n([C@H]2C[C@H](Oc3no[n+]([O-])c3S(=O)(=O)c3ccccc3)[C@@H](CO)O2)cc1C(F)(F)F | 0.52 | 0.48 | 0.4 | 0.3 | 48.3 | 880 | 78.5 | 3200 | 4400 | 2000
13 | O=c1ccn([C@H]2C[C@H](O)[C@@H](COc3no[n+]([O-])c3S(=O)(=O)c3ccccc3)O2)c(=O)[nH]1 | 3.3 | 6.3 | 0.2 | 1.5 | 46 | 750 | 77.9 | 4600 | 4800 | 5400
14 | Cc1cn([C@H]2C[C@H](O)[C@@H](COc3no[n+]([O-])c3S(=O)(=O)c3ccccc3)O2)c(=O)[nH]c1=O | 3.6 | 5.6 | 2.2 | 2.2 | 20.9 | 2000 | 36.8 | 2800 | 6800 | 4800
15 | O=c1[nH]c(=O)n([C@H]2C[C@H](Oc3no[n+]([O-])c3S(=O)(=O)c3ccccc3)[C@@H](CO)O2)cc1F | 0.24 | 0.84 | 0.2 | 0.4 | 41.5 | 2000 | 73.9 | 2000 | 4400 | 840
